Measurements reported in ChEMBL document CHEMBL3870315, “Design, synthesis and biological evaluation of novel cholesteryl ester transfer protein inhibitors bearing a cycloalkene scaffold” (Eur J Med Chem, 2016).
Active and inactive are the calls of the source. The rule behind the calls is not given here.

Legend:
[1] = target: T1, Cholesteryl ester transfer protein (Homo sapiens, UniProt P11597); assay: Inhibition of recombinant CETP (unknown origin) assessed as inhibition of BODIPY-labeled cholesteryl transfer to fluorescent substrate by fluorimetric assay
T1 sequence (P11597 whole entry): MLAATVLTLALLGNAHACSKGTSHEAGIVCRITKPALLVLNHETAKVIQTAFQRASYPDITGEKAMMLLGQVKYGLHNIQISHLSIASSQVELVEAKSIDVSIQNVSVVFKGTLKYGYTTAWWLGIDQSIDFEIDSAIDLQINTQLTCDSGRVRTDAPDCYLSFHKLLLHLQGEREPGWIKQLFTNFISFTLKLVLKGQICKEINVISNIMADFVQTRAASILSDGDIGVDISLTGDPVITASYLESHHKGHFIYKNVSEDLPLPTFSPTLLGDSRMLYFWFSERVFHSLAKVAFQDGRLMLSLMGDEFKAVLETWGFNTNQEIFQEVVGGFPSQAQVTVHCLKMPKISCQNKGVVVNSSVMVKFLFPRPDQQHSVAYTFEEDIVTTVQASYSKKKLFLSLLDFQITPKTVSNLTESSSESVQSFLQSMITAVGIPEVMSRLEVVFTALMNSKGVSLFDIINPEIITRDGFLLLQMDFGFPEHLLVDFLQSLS

Syrian golden hamster [2] = assay: In vivo inhibition of CETP in po dosed high-fat fed syrian hamster model assessed as increase in plasma HDL-cholesterol level administered once daily for 5 days measured 2 hrs post last dose; type: functional, organism-based; details: Mesocricetus auratus
Summary of the method: (§1)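 Male Syrian golden hamsters, 8 weeks old and about 110–120 g, fed a diet with 10% lard oil and 3% cholesterol for 4 weeks, then randomized into four groups. Oral dosing once daily for 5 days in 10% ethanol/10% hydrogenated castor oil/80% water, with a vehicle control group. Animals were fasted 16 h before bleeding. Retro-orbital blood was taken at baseline and 2 h after the last dose. Plasma HDL-C was measured on a chemistry analyser and expressed as percent change. Mean ± SEM.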

[3] = Terminal half life in Sprague-Dawley rat at 50 mg/Kg, po; type: ADME; details: in vivo, read-out: beta t1/2 (converted)
Summary of the method: (§2)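 Four adult male Sprague-Dawley rats, fasted 16 h, given a single oral dose of 50 mg/kg suspended in 10% ethanol/10% hydrogenated castor oil/80% water. Heparinized blood was drawn at 0.5–36 h (15 time points) and centrifuged at 3000 rpm for 15 min. Plasma was stored at -70°C until analysis.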

[4] = AUC in Sprague-Dawley rat at 50 mg/Kg, po; type: ADME; details: in vivo; summary of the method: as §2
Syrian golden hamster [5] = assay: In vivo inhibition of CETP in high-fat fed syrian hamster model assessed as increase in plasma HDL-cholesterol level at 30 mg/kg, po administered once daily for 5 days measured 2 hrs post last dose relative to control; type: functional, Mesocricetus auratus; set-up: scale not given: the % may be the effect or the level left; summary of the method: as §1
[6] = Tmax in Sprague-Dawley rat at 50 mg/Kg, po; type: ADME; details: in vivo; summary of the method: as §2
Syrian golden hamster [7] = assay: In vivo inhibition of CETP in high-fat fed syrian hamster model assessed as increase in plasma HDL-cholesterol level at 50 mg/kg, po administered once daily for 5 days measured 2 hrs post last dose relative to control; type: functional, Mesocricetus auratus; set-up: scale not given: the % may be the effect or the level left; summary of the method: as §1
[8] = Cmax in Sprague-Dawley rat at 50 mg/Kg, po; type: ADME; set-up: dose 50 mg/Kg, route oral; details: in vivo; summary of the method: as §2

SMILES	IC50 [1] [nM]	other results
COc1ccc(C(C)C)cc1C1=C(CN(Cc2cc(C(F)(F)F)cc(C(F)(F)F)c2)c2ncc(N3CCOCC3)cn2)CC(C)(C)CC1	860	
COc1ccc(C(C)C)cc1C1=C(CN(Cc2cc(C(F)(F)F)cc(C(F)(F)F)c2)c2ncc(-c3cnn(C)c3)cn2)CC(C)CC1 (stereo unspecified)	60	
COc1ccc(C(C)C)cc1C1=C(CN(Cc2cc(C(F)(F)F)cc(C(F)(F)F)c2)c2ncc(N3CCC(C(=O)O)CC3)cn2)CC(C)(C)CC1	370	
COc1ccc(C(C)C)cc1C1=C(CN(Cc2cc(C(F)(F)F)cc(C(F)(F)F)c2)c2ncc(O)cn2)CC(C)(C)CC1	3520	
COc1ccc(C(C)C)cc1C1=C(CN(Cc2cc(C(F)(F)F)cc(C(F)(F)F)c2)C(=O)OCc2ccccc2)CC(C)(C)CC1	> 50000	
COc1ccc(C(C)C)cc1C1=C(CN(Cc2cc(C(F)(F)F)cc(C(F)(F)F)c2)c2ncc(-c3cnn(C)c3)cn2)CCCCC1	1620	
COc1ccc(C(C)C)cc1C1=C(CN(Cc2cc(C(F)(F)F)cc(C(F)(F)F)c2)c2ncc(N3CCN(C)CC3)cn2)CC(C)(C)CC1	2070	
COc1ccc(C(C)C)cc1C1=C(CN(Cc2cc(C(F)(F)F)cc(C(F)(F)F)c2)c2ncc(-c3cnn(C)c3)cn2)CC(C)(C)CC1	70	Activity (Syrian golden hamster [2]): Dose-dependent effect; half-life [3]: 666 min; AUC [4]: 6990 ng·h/mL; Activity (Syrian golden hamster [5]): 9.3%; Tmax [6]: 2.5 h; Activity (Syrian golden hamster [7]): 27.9%; Cmax [8]: 697 ng/mL
COc1ccc(C(C)C)cc1C1=C(CN(Cc2cc(C(F)(F)F)cc(C(F)(F)F)c2)c2ncc(-c3cnn(C)c3)cn2)CC(C(C)(C)C)CC1 (stereo unspecified)	70	
COc1ccc(C(C)C)cc1C1=C(CN(Cc2cc(C(F)(F)F)cc(C(F)(F)F)c2)c2ncc(-c3cnn(C)c3)cn2)c2ccccc2CC1	6630	
COc1ccc(C(C)C)cc1C1=C(CN(Cc2cc(C(F)(F)F)cc(C(F)(F)F)c2)c2ncc(N3CCC(N)CC3)cn2)CC(C)(C)CC1	170	
CCC1CCC(c2cc(C(C)C)ccc2OC)=C(CN(Cc2cc(C(F)(F)F)cc(C(F)(F)F)c2)c2ncc(-c3cnn(C)c3)cn2)C1 (stereo unspecified)	80	
COCCOc1cnc(N(CC2=C(c3cc(C(C)C)ccc3OC)CCC(C)(C)C2)Cc2cc(C(F)(F)F)cc(C(F)(F)F)c2)nc1	420	
COC(=O)COc1cnc(N(CC2=C(c3cc(C(C)C)ccc3OC)CCC(C)(C)C2)Cc2cc(C(F)(F)F)cc(C(F)(F)F)c2)nc1	910	
COc1ccc(C(C)C)cc1C1=C(CN(Cc2cc(C(F)(F)F)cc(C(F)(F)F)c2)c2ncc(-c3cccs3)cn2)CC(C)(C)CC1	> 50000	
COc1ccc(C(C)C)cc1C1=C(CN(Cc2cc(C(F)(F)F)cc(C(F)(F)F)c2)c2ncc(Br)cn2)CC(C)(C)CC1	> 50000	
COc1ccc(C(C)C)cc1C1=C(CN(Cc2cc(C(F)(F)F)cc(C(F)(F)F)c2)c2ncc(-c3cnn(C)c3)cn2)CCCC1	930	
COc1ccc(C(C)C)cc1C1=C(CN(Cc2cc(C(F)(F)F)cc(C(F)(F)F)c2)c2ncc(OCC(=O)O)cn2)CC(C)(C)CC1	360	
COc1ccc(C(C)C)cc1C1=C(CN(Cc2cc(C(F)(F)F)cc(C(F)(F)F)c2)c2ncc(-c3cnn(C)c3)cn2)CCC1	2760	
COc1ccc(C(C)C)cc1C1=C(CN(Cc2cc(C(F)(F)F)cc(C(F)(F)F)c2)c2ncc(N3CCC(NC(C)=O)CC3)cn2)CC(C)(C)CC1	520	
COc1ccc(C(C)C)cc1C1=C(CN(Cc2cc(C(F)(F)F)cc(C(F)(F)F)c2)c2ncc(-c3c(C)noc3C)cn2)CC(C)(C)CC1	> 50000	
COC(=O)N(CC1=C(c2cc(C(C)C)ccc2OC)CCC(C)(C)C1)Cc1cc(C(F)(F)F)cc(C(F)(F)F)c1	21000	
COc1ccc(C(C)C)cc1C1=C(CN(Cc2cc(C(F)(F)F)cc(C(F)(F)F)c2)c2ncc(OCCCC(=O)O)cn2)CC(C)(C)CC1	300	
COc1ccc(C(C)C)cc1C1=C(CN(Cc2cc(C(F)(F)F)cc(C(F)(F)F)c2)C(=O)OCC(C)C)CC(C)(C)CC1	> 50000	
COc1ccc(C(C)C)cc1C1=C(CN(Cc2cc(C(F)(F)F)cc(C(F)(F)F)c2)c2ncc(-c3ccnn3C)cn2)CC(C)(C)CC1	> 50000	
COc1ccc(C(C)C)cc1C1=C(CN(Cc2cc(C(F)(F)F)cc(C(F)(F)F)c2)c2ncc(N3CCNCC3)cn2)CC(C)(C)CC1	350	
COc1ccc(C(C)C)cc1C1=C(CN(Cc2cc(C(F)(F)F)cc(C(F)(F)F)c2)c2ncc(-c3cnn(C)c3)cn2)CCc2ccccc21	220	
COc1cc(F)c(C(C)C)cc1-c1ccc(C(F)(F)F)cc1CN1C(=O)O[C@H](c2cc(C(F)(F)F)cc(C(F)(F)F)c2)[C@@H]1C		Activity (Syrian golden hamster [5]; Mesocricetus auratus): Active
COc1ccc(C(C)C)cc1C1=C(CN(Cc2cc(C(F)(F)F)cc(C(F)(F)F)c2)c2ncc(OCCO)cn2)CC(C)(C)CC1	190	
